Laboratory results as given in paper PMC3351161 (Nucleic Acids Research, 2012).

Key:
[1] = system: Mdc1–FHA domain; assay: Detection of proposed partners in Mdc1–FHA pull-down / co-immunoprecipitation; assay type: binding, human; conditions: for detection in fraction pulled down by Mdc1–FHA domain: mass spectrometry; for detection by western blot in Mdc1–FHA pull-down / co-IP: U2OS, 10 Gy IR or untreated
[2] = system: immunoprecipitated human ATM; assay: In vitro ATM kinase assay of recombinant Mdc1 fragments; assay type: biochemical; conditions: 0.5 mM ATP, γ-[32P]ATP, 30 min at 30°C, autoradiography
[3] = system: Myc-tagged Mdc1 (1–800); assay: Co-immunoprecipitation of Flag- and Myc-tagged Mdc1; assay type: cell-based, human; conditions: transiently transfected 293T cells, anti-Flag IP, anti-Myc immunoblot
Summary of the method: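 Human Mdc1 residues 1–800, C-terminally tagged with HA/FLAG or Myc, in a pcDNA3.1(+) vector. HEK 293T cells grown in D-MEM with 10% FCS and streptomycin/penicillin (100 U/ml). Transfected with FuGene 6 or calcium phosphate. Immunoprecipitation on anti-FLAG M2 affinity gel; Myc-tagged partner detected by immunoblot with rabbit polyclonal c-Myc antibody.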

Molecule	detection in fraction pulled down by Mdc1–FHA domain [1]	phosphorylation by ATM in vitro [2]	interaction of Flag-tagged with Myc-tagged Mdc1 (1–800) [3]	further results
Chk2: DNA damage kinase	could not detect peptides			detection by western blot in Mdc1–FHA pull-down / co-IP [1]: unable to detect
ATM: ataxia telangiectasia-mutated kinase	could not detect peptides			detection by western blot in Mdc1–FHA pull-down / co-IP [1]: unable to detect
M-1: GST-fusion Mdc1 fragment M-1 (amino acids 1–124) (protein, UniProt Q14676 1-124, looked up, fragment, GST fusion) MEDTQAIDWDVEEEEETEQSSESLRCNVEPVGRLHIFSGAHGPEKDFPLHLGKNVVGRMPDCSVALPFPSISKQHAEIEILAWDKAPILRDCGSLNGTQILRPPKVLSPGVSHRLRDQELILFA		ATM only phosphorylated fragment M-1 (amino acids 1–124) and fragment M-4 (amino acids 531–770)		
M-1 T4A: M-1 point mutation altering Thr-4 to Ala (protein, UniProt Q14676 1-124, looked up, variant T4A, GST fusion) MEDAQAIDWDVEEEEETEQSSESLRCNVEPVGRLHIFSGAHGPEKDFPLHLGKNVVGRMPDCSVALPFPSISKQHAEIEILAWDKAPILRDCGSLNGTQILRPPKVLSPGVSHRLRDQELILFA		could no longer be phosphorylated by ATM in vitro		
M-4: GST-fusion Mdc1 fragment M-4 (amino acids 531–770) (protein, UniProt Q14676 531-770, looked up, fragment, GST fusion) PGSAIIHIKKHQVSVEGTNQTDVKAVGGPAKLLVVSLEEAWPLHGDCETDAEEGTSLTASVVADVRKSQLPAEGDAGAEWAAAVLKQERAHEVGAQGGPPVAQVEQDLPISRENLTDLVVDTDTLGESTQPQREGAQVPTGREREQHVGGTKDSEDNYGDSEDLDLQATQCFLENQGLEAVQSMEDEPTQAFMLTPPQELGPSHCSFQTTGTLDEPWEVLATQPFCLRESEDSETQPFDT		ATM only phosphorylated fragment M-1 (amino acids 1–124) and fragment M-4 (amino acids 531–770)		
Rad51: repair protein (protein) MAMQMQLEANADTSVEEESFGPQPISRLEQCGINANDVKKLEEAGFHTVEAVAYAPKKELINIKGISEAKADKILAEAAKLVPMGFTTATEFHQRRSEIIQITTGSKELDKLLQGGIETGSITEMFGEFRTGKTQICHTLAVTCQLPIDRGGGEGKAMYIDTEGTFRPERLLAVAERYGLSGSDVLDNVAYARAFNTDHQTQLLYQASAMMVESRYALLIVDSATALYRTDYSGRGELSARQMHLARFLRMLLRLADEFGVAVVITNQVVAQVDGAAMFAADPKKPIGGNIIAHASTTRLYLRKGRGETRICKIYDSPCLPEAEAMFAINADGVGDAKD	could not detect peptides			
Mdc1 (1–800) R58A: FHA domain R58A mutant of Mdc1 (1–800) (protein, UniProt Q14676 1-800, looked up, variant R58A) MEDTQAIDWDVEEEEETEQSSESLRCNVEPVGRLHIFSGAHGPEKDFPLHLGKNVVGAMPDCSVALPFPSISKQHAEIEILAWDKAPILRDCGSLNGTQILRPPKVLSPGVSHRLRDQELILFADLLCQYHRLDVSLPFVSRGPLTVEETPRVQGETQPQRLLLAEDSEEEVDFLSERRMVKKSRTTSSSVIVPESDEEGHSPVLGGLGPPFAFNLNSDTDVEEGQQPATEEASSAARRGATVEAKQSEAEVVTEIQLEKDQPLVKERDNDTKVKRGAGNGVVPAGVILERSQPPGEDSDTDVDDDSRPPGRPAEVHLERAQPFGFIDSDTDAEEERIPATPVVIPMKKRKIFHGVGTRGPGAPGLAHLQESQAGSDTDVEEGKAPQAVPLEKSQASMVINSDTDDEEEVSAALTLAHLKESQPAIWNRDAEEDMPQRVVLLQRSQTTTERDSDTDVEEEELPVENREAVLKDHTKIRALVRAHSEKDQPPFGDSDDSVEADKSSPGIHLERSQASTTVDINTQVEKEVPPGSAIIHIKKHQVSVEGTNQTDVKAVGGPAKLLVVSLEEAWPLHGDCETDAEEGTSLTASVVADVRKSQLPAEGDAGAEWAAAVLKQERAHEVGAQGGPPVAQVEQDLPISRENLTDLVVDTDTLGESTQPQREGAQVPTGREREQHVGGTKDSEDNYGDSEDLDLQATQCFLENQGLEAVQSMEDEPTQAFMLTPPQELGPSHCSFQTTGTLDEPWEVLATQPFCLRESEDSETQPFDTHLEAYGPCLSPPRAIPGDQHPESPVHTEPM			significant reduction of the interaction	
Mdc1 (1–800) concomitant mutation of both the FHA domain and Thr-4: T4A/R58A mutant of Mdc1 (1–800) (protein, UniProt Q14676 1-800, looked up, variant T4A R58A) MEDAQAIDWDVEEEEETEQSSESLRCNVEPVGRLHIFSGAHGPEKDFPLHLGKNVVGAMPDCSVALPFPSISKQHAEIEILAWDKAPILRDCGSLNGTQILRPPKVLSPGVSHRLRDQELILFADLLCQYHRLDVSLPFVSRGPLTVEETPRVQGETQPQRLLLAEDSEEEVDFLSERRMVKKSRTTSSSVIVPESDEEGHSPVLGGLGPPFAFNLNSDTDVEEGQQPATEEASSAARRGATVEAKQSEAEVVTEIQLEKDQPLVKERDNDTKVKRGAGNGVVPAGVILERSQPPGEDSDTDVDDDSRPPGRPAEVHLERAQPFGFIDSDTDAEEERIPATPVVIPMKKRKIFHGVGTRGPGAPGLAHLQESQAGSDTDVEEGKAPQAVPLEKSQASMVINSDTDDEEEVSAALTLAHLKESQPAIWNRDAEEDMPQRVVLLQRSQTTTERDSDTDVEEEELPVENREAVLKDHTKIRALVRAHSEKDQPPFGDSDDSVEADKSSPGIHLERSQASTTVDINTQVEKEVPPGSAIIHIKKHQVSVEGTNQTDVKAVGGPAKLLVVSLEEAWPLHGDCETDAEEGTSLTASVVADVRKSQLPAEGDAGAEWAAAVLKQERAHEVGAQGGPPVAQVEQDLPISRENLTDLVVDTDTLGESTQPQREGAQVPTGREREQHVGGTKDSEDNYGDSEDLDLQATQCFLENQGLEAVQSMEDEPTQAFMLTPPQELGPSHCSFQTTGTLDEPWEVLATQPFCLRESEDSETQPFDTHLEAYGPCLSPPRAIPGDQHPESPVHTEPM			complete loss of binding	
Mdc1 (1–800) T4A: T4A mutant of Mdc1 (1–800) (protein, UniProt Q14676 1-800, looked up, variant T4A) MEDAQAIDWDVEEEEETEQSSESLRCNVEPVGRLHIFSGAHGPEKDFPLHLGKNVVGRMPDCSVALPFPSISKQHAEIEILAWDKAPILRDCGSLNGTQILRPPKVLSPGVSHRLRDQELILFADLLCQYHRLDVSLPFVSRGPLTVEETPRVQGETQPQRLLLAEDSEEEVDFLSERRMVKKSRTTSSSVIVPESDEEGHSPVLGGLGPPFAFNLNSDTDVEEGQQPATEEASSAARRGATVEAKQSEAEVVTEIQLEKDQPLVKERDNDTKVKRGAGNGVVPAGVILERSQPPGEDSDTDVDDDSRPPGRPAEVHLERAQPFGFIDSDTDAEEERIPATPVVIPMKKRKIFHGVGTRGPGAPGLAHLQESQAGSDTDVEEGKAPQAVPLEKSQASMVINSDTDDEEEVSAALTLAHLKESQPAIWNRDAEEDMPQRVVLLQRSQTTTERDSDTDVEEEELPVENREAVLKDHTKIRALVRAHSEKDQPPFGDSDDSVEADKSSPGIHLERSQASTTVDINTQVEKEVPPGSAIIHIKKHQVSVEGTNQTDVKAVGGPAKLLVVSLEEAWPLHGDCETDAEEGTSLTASVVADVRKSQLPAEGDAGAEWAAAVLKQERAHEVGAQGGPPVAQVEQDLPISRENLTDLVVDTDTLGESTQPQREGAQVPTGREREQHVGGTKDSEDNYGDSEDLDLQATQCFLENQGLEAVQSMEDEPTQAFMLTPPQELGPSHCSFQTTGTLDEPWEVLATQPFCLRESEDSETQPFDTHLEAYGPCLSPPRAIPGDQHPESPVHTEPM			significant reduction of the interaction	
